Laboratory results taken from PMC5684856 (Pharmacology Research & Perspectives, 2017).
Entries after “also recorded” stand apart in the source; their conditions may differ.

Assays:
rat primary islets = assay: Glucose-dependent insulin secretion in rat islets; format: cell-based, Sprague-Dawley rats; details: 1 h
human GPR40/FFAR1 = human GPR40/FFAR1 (Homo sapiens, UniProt O14842); assay: Intracellular calcium assay; format: cell-based
In short: (§1)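 CHO-DXB11 cells stably expressing human, mouse or rat GPR40/FFAR1 were grown in Ham's F-12 with 10% heat-inactivated FBS and penicillin/streptomycin in 96-well plates. Test compounds were dissolved in DMSO. Ca2+ increases were measured in duplicate (FLIPR kit, fluorescence imaging reader) and expressed as % of fasiglifam Emax. EC50 was obtained by sigmoidal curve fit; means ± SD of 6 assays.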

mouse GPR40/FFAR1 = mouse GPR40/FFAR1 (Mus musculus, UniProt Q76JU9); assay: Intracellular calcium assay; format: cell-based
In short: as §1

rat GPR40/FFAR1 = rat GPR40/FFAR1 (Rattus norvegicus, UniProt Q8K3T4); assay: Intracellular calcium assay; format: cell-based
In short: as §1

human GPR119 = molecular target: T1, human GPR119 (Homo sapiens, UniProt Q8TDV5); assay: cAMP reporter assay in CHO-K1 cells expressing human GPR119; format: cell-based
T1 sequence (Q8TDV5 1-335): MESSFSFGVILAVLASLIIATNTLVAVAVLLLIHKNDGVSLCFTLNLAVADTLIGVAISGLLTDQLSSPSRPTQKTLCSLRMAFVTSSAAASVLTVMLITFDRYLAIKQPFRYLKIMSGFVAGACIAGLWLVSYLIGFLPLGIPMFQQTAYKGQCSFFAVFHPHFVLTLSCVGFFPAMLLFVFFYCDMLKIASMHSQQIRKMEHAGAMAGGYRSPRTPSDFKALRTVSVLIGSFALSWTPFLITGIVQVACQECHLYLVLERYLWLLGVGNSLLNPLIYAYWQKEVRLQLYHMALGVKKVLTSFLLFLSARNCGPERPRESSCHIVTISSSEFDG
In short: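 CHO-K1 cells stably expressing human GPR119 were co-transfected with a Cre-luciferase reporter and a renilla luciferase control. Cells were incubated with test compound for 4 h, then lysed. Firefly and renilla luciferase activities were measured in duplicate by dual-luciferase chemiluminescence. AR231453 served as the control agonist.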

human GPR120/FFAR4 = molecular target: T2, human GPR120/FFAR4 (Homo sapiens, UniProt Q5NUL3); assay: Intracellular calcium assay; format: cell-based
T2 sequence (Q5NUL3 1-361): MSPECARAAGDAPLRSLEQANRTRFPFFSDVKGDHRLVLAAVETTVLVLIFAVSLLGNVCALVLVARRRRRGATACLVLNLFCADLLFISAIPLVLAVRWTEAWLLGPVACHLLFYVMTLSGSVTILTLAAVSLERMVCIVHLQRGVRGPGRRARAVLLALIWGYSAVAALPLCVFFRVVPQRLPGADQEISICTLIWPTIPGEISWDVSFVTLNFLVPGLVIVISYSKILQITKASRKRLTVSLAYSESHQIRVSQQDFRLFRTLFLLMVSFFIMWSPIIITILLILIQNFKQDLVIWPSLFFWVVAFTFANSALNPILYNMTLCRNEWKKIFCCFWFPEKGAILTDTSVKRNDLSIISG
In short: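 CHO-DXB11 cells were stably transfected with human GPR120/FFAR4 and grown in Ham's F-12 with 10% heat-inactivated FBS. Intracellular Ca2+ changes were measured in duplicate with a FLIPR calcium kit on a fluorescence imaging plate reader. Alpha-linolenic acid served as the control agonist.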

PPAR gamma = molecular target: T3, PPAR gamma (Homo sapiens, UniProt P37231); assay: Nuclear receptor reporter activation assay; format: cell-based
T3 sequence (P37231 1-505): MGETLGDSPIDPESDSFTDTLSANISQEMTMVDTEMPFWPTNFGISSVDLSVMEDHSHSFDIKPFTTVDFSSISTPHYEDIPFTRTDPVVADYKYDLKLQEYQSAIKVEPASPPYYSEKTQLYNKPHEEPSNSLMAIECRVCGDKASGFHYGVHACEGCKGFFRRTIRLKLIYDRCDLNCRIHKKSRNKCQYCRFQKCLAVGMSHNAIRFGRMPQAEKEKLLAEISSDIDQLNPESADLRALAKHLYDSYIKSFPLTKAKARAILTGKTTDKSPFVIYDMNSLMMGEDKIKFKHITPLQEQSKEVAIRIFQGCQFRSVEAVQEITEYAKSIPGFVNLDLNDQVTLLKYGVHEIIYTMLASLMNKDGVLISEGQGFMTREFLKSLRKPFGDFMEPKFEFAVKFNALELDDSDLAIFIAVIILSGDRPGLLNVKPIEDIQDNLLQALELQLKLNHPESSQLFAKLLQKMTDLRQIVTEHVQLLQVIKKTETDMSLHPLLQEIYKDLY

[1] = Pharmacokinetic study in rats; format: in vivo, male Sprague-Dawley rats; details: rat
In short: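 Male Sprague-Dawley rats, 7 weeks old, received 3 mg kg−1 intravenously in N,N-dimethylacetamide/PEG400/water (4/4/2). After overnight fasting, others received 0.3, 1, 3 or 10 mg kg−1 orally as a suspension in 1% Tween 80 with 0.5% carboxymethyl cellulose. Plasma levels were analysed by noncompartmental analysis, with bioavailability from AUC. n = 3 per group; mean (SD).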

GPR40/FFAR1 = GPR40/FFAR1 (Mus musculus, UniProt Q76JU9); format: cell-based
In short: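 CHO-DXB11 cells stably expressing mouse GPR40/FFAR1 were assayed for intracellular Ca2+ increases (FLIPR calcium dye, fluorescence imaging plate reader) in the presence of 10% FBS and 0.5% BSA. Triplicate determinations; means + SD.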

[2] = tested on: mouse insulinoma MIN6 cells; assay: Caspase 3/7 activity in MIN6 cells; format: cell-based; details: 72-h exposure
In short: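 MIN6 mouse insulinoma cells were grown in DMEM with 10% heat-inactivated FBS, penicillin/streptomycin and 0.0005% 2-mercaptoethanol. Cells were exposed to test compound or palmitic acid for 72 h in 10% FBS plus 0.5% BSA. Caspase-3/7 activity was read with a homogeneous fluorogenic caspase-3/7 kit. Triplicate determinations; means + SD.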

Sprague-Dawley rats [3] = assay: Oral glucose tolerance test in Sprague-Dawley rats; format: in vivo, rat
In short: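 Male Sprague-Dawley rats, 7–8 weeks old, were fasted overnight and grouped by body weight (n = 10). Vehicle or test compound was given orally 60 min before oral glucose 1 g kg−1. Blood was sampled pre-dose, at −5 min, and at 5, 15, 30, 60 and 120 min. Plasma glucose was measured enzymatically and insulin by ultrasensitive rat insulin ELISA. AUCs covered −5 to 120 min (glucose) and −5 to 60 min (insulin). Dunnett's test; means + SEM.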

Sprague-Dawley rats [4] = assay: Effects on fasting glucose levels in Sprague-Dawley rats; format: in vivo, rat; details: fasted Sprague-Dawley rats
Goto-Kakizaki (GK) rats [5] = assay: Oral glucose tolerance test in Goto-Kakizaki rats; format: in vivo, rat
In short: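 Male GK rats, 9–10 weeks old, were fasted overnight and grouped (n = 9–10) by fasting glucose and body weight. Vehicle or test compound was given orally, followed by oral glucose 1 g kg−1 60 min later. Blood was taken pre-dose, at −5 min, and at 5–180 min after glucose. Plasma glucose AUC covered −5 to 180 min and insulin AUC −5 to 60 min. Dunnett's test; means + SEM.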

Goto-Kakizaki (GK) rats [6] = assay: Chronic 5-week treatment in Goto-Kakizaki rats; format: in vivo, rat
[7] = tested on: healthy volunteers and T2DM patients; details: cited from earlier work
[8] = ref Tsujihata et al. 2011; Ito et al. 2013; cited from earlier work
[9] = male, Sprague-Dawley, plasma, iv, 3 mg/kg
[10] = male, Sprague-Dawley, plasma, po, 0.3 mg/kg
[11] = male, Sprague-Dawley, plasma, po, 1 mg/kg
[12] = male, Sprague-Dawley, plasma, po, 3 mg/kg
[13] = male, Sprague-Dawley, plasma, po, 10 mg/kg
[14] = 1 mg·kg^−1 p.o., 15 min after glucose challenge
[15] = p.o. 60 min before glucose 1 g kg^−1, vs vehicle

Chain of GPR40/FFAR1 (Q76JU9 whole entry): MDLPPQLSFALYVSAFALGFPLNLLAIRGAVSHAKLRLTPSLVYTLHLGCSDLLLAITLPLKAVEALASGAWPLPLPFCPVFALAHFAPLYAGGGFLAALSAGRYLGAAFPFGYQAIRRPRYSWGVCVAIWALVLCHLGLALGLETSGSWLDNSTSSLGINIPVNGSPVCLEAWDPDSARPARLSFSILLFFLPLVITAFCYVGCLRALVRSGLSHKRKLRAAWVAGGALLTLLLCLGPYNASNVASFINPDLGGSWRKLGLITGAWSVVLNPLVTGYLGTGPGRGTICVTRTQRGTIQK
Chain of mouse GPR40/FFAR1 (Q76JU9 whole entry): as above
Chain of human GPR40/FFAR1 (O14842 whole entry): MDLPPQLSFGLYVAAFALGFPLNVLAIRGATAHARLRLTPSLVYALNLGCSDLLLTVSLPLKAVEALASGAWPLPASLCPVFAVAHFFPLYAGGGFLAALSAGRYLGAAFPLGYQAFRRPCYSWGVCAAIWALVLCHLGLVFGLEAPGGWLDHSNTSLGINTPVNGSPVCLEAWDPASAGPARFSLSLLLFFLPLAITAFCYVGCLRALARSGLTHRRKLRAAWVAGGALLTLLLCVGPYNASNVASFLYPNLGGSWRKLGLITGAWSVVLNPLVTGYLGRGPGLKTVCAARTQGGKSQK
Chain of rat GPR40/FFAR1 (Q8K3T4 whole entry): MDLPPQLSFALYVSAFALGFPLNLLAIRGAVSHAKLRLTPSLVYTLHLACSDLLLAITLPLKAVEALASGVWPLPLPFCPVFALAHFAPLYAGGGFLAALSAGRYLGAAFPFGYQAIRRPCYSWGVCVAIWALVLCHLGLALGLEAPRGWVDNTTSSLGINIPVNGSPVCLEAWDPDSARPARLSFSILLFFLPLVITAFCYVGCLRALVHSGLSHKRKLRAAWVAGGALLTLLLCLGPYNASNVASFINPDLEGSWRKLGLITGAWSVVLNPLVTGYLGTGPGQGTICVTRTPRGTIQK

[Cl-].[K+] [KCl, reference compound]
insulin secretion in low glucose (rat primary islets; KCl positive control, 2 mmol·L^−1 glucose): significantly potentiated insulin secretion | insulin secretion in high glucose (rat primary islets; KCl positive control, 16 mmol·L^−1 glucose): significantly potentiated insulin secretion

Cc1cc(OCCCS(C)(=O)=O)cc(C)c1-c1cccc(COc2ccc(-c3cc(O)n[s+]3[O-])cc2)c1 [MR1704, (R)‐5‐[4‐[3‐[2,6‐Dimethyl‐4‐[3‐(methylsulphonyl)propoxy]‐phenyl]benzyloxy]phenyl]‐isothiazol‐3‐ol 1‐oxide]
EC50 (human GPR40/FFAR1): 35 ± 6 nM | EC50 (mouse GPR40/FFAR1): 25 ± 4 nM | EC50 (rat GPR40/FFAR1): 27 ± 3 nM | hGPR119 activation (at 3 nmol·L^−1) (human GPR119; at 3 nmol·L^−1 as printed): 1% | agonistic activity in GPR119-expressing cells (human GPR119; at 3 μmol·L^−1): did not show any agonistic activities | hGPR120 activation (at 3 nmol·L^−1) (human GPR120/FFAR4; at 3 nmol·L^−1 as printed): 4% | agonistic activity in GPR120/FFAR4-expressing cells (human GPR120/FFAR4; at 3 μmol·L^−1): did not show any agonistic activities | PPAR gamma activation (at 3 nmol·L^−1) (PPAR gamma; at 3 nmol·L^−1 as printed): 1% | agonistic activity in PPAR gamma-expressing cells (PPAR gamma; at 3 μmol·L^−1): did not show any agonistic activities | AUC(0-inf) [1, 9]: 8960 ng·h/mL | Vd [1, 9]: 0.584 L/kg | clearance [1, 9]: 5.62 mL/min/kg | half-life [1, 9]: 1.92 h | AUC(0-inf) [1, 10]: 511 ng·h/mL | Cmax [1, 10]: 102 ng/mL | Tmax [1, 10]: 0.83 h | bioavailability [1, 10]: 57% | half-life [1, 10]: 2.48 h | AUC(0-inf) [1, 11]: 1450 ng·h/mL | Cmax [1, 11]: 264 ng/mL | Tmax [1, 11]: 2.67 h | bioavailability [1, 11]: 49% | half-life [1, 11]: 2.1 h | AUC(0-inf) [1, 12]: 4710 ng·h/mL | Cmax [1, 12]: 755 ng/mL | Tmax [1, 12]: 4 h | bioavailability [1, 12]: 53% | half-life [1, 12]: 2.13 h | AUC(0-inf) [1, 13]: 8430 ng·h/mL | Cmax [1, 13]: 1130 ng/mL | Tmax [1, 13]: 5.33 h | bioavailability [1, 13]: 28% | half-life [1, 13]: 2.08 h | time at which plasma concentrations reached maximum values ([1]; p.o., all tested doses (0.3-10 mg·kg^−1)): 0.83 to 5.33 h | insulin secretion in low glucose (rat primary islets; MR1704 3 μmol·L^−1, 2 mmol·L^−1 glucose): but not low glucose conditions | insulin secretion in high glucose (rat primary islets; MR1704 3 μmol·L^−1, 16 mmol·L^−1 glucose): markedly potentiated insulin secretion in high glucose | EC50 (GPR40/FFAR1): 210 nM | caspase 3/7 activity ([2]; even at 10 μmol·L^−1 with 0.5% BSA): did not induce caspase 3/7 activity | AUC of glucose levels during OGTT (Sprague-Dawley rats [3]; 1 mg·kg^−1 p.o.): significant reduction in the AUC of glucose levels | plasma insulin secretion during OGTT (Sprague-Dawley rats [3]; [14]): significantly enhanced | plasma glucose excursion during OGTT (Sprague-Dawley rats [3]; [15]): reduced plasma glucose excursion | fasting plasma glucose levels (Sprague-Dawley rats [4]; even at 300 mg·kg^−1 p.o., 1 to 12 h after dosing): did not reduce the fasting plasma glucose levels | AUC of glucose levels during OGTT (Goto-Kakizaki (GK) rats [5]; 1 mg·kg^−1 p.o.): significant reduction in the AUC of glucose levels | plasma insulin secretion during OGTT (Goto-Kakizaki (GK) rats [5]; [14]): significantly enhanced plasma insulin secretion | plasma glucose excursion during OGTT (Goto-Kakizaki (GK) rats [5]; [15]): reduced plasma glucose excursion | glycated hemoglobin (HbA1c) levels, effect in words (Goto-Kakizaki (GK) rats [6]; 3 mg·kg^−1 p.o. once daily, after 5 weeks): significantly reduced glycated hemoglobin (HbA1c) levels | pancreatic insulin content (Goto-Kakizaki (GK) rats [6]; after 5-week treatment, vs vehicle): without reducing pancreatic insulin content; also recorded: No significant difference was observed | nonfasting glucose levels (Goto-Kakizaki (GK) rats [6]; at least 1 mg·kg^−1 p.o. once daily, 5 weeks): reduced nonfasting glucose levels | body weight gain (Goto-Kakizaki (GK) rats [6]; once daily p.o., 5 weeks, vs vehicle-treated group): comparable body weight gain

Cc1cc(OCCCS(C)(=O)=O)cc(C)c1-c1cccc(COc2ccc3c(c2)OC[C@H]3CC(=O)O)c1 [fasiglifam]
glucose-lowering effect ([7]; T2DM patients, ref Burant et al. 2012, Kaku et al. 2013): glucose‐lowering effect | hepatotoxicity (liver enzyme levels) ([7]; clinical, ref Kaku et al. 2015): increased liver enzyme levels | clinical parameters of glucose homeostasis ([7]; healthy human adults, ref Leifke et al. 2012): did not affect clinical parameters of glucose homeostasis | safety and tolerability ([7]; healthy volunteers, ref Naik et al. 2012): safe and well tolerated | pancreatic toxicity [8]: does not cause pancreatic toxicity

COc1ccc(Cl)cc1C(=O)NCCc1ccc(S(=O)(=O)NC(=O)NC2CCCCC2)cc1 [glibenclamide, reference compound]
fasting plasma glucose levels (Sprague-Dawley rats [4]; glibenclamide 10 mg·kg^−1 p.o.): significantly reduced the fasting plasma glucose levels

CCCCCCCCCCCCCCCC(=O)O [palmitic acid, reference compound]
EC50 (GPR40/FFAR1): 29000 nM | caspase 3/7 activity ([2]; 300 μmol·L^−1 with 0.5% BSA): induced caspase 3/7 activity
